GRIN3A LBD mod: modulators (binders) of human NR3A ligand-binding domain. NR3A LBD differential scanning fluorimetry, Tm shift; 0% = protein alone, 100% = glycine-bound protein. Tm shift relative to glycine control, % at 25 µM. actives 2.5% (n = 340,000);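 active = melting temperature shift of at least 10% of the positive control shift, at one fixed dose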
SKN-1 block: C. elegans SKN-1 inhibition | inhibition, % at 21.8 µM | actives 0.49% (n = 360,000) | AID 624304 | C. elegans VP596 Pgst-4::GFP/RFP ratio, acrylamide-induced, 24 h;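 active = interference check ratio from 0.5 to 1.5 plus GFP to RFP signal ratio inhibition reaching or exceeding a fixed threshold, cut at about 30% in these data, passing the limit was not always enough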
MT1-MMP act inh: inhibitors of human MT1-MMP activation; GFP/RFP ratio change, % at 20 µM; HT1080 RFP-PRO-GFP cells, GFP/RFP ratio fluorescence, overnight; percent of plate control window, DMSO zero; P50281; actives 0.061% (n = 360,000); AID 651647;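 active = GFP/RFP ratio change of at least 30% with cell ATP level not reduced by more than half and red fluorescence within 50% of control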
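Material: RFP-PRO-GFP reporter HT1080 cells. Dosing: single-point 20 µM compound, 1% DMSO. Controls: DMSO and RFP-L50D-GFP cell wells. Timing: cells overnight before dosing, compound overnight, 37 °C, 5% CO2. Measure: GFP/RFP fluorescence ratio.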
MPTP block: permeability transition pore inhibition. isolated mouse mitochondria, Ca2+ swelling absorbance, 30 min. inhibition, % at 10 µM. actives 1.4% (n = 360,000);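 active = inhibition of 50% or more, scaled per plate between neutral and stimulator controls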;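 also: 0% = DMSO wells given calcium and 100% = 1 mM EGTA wells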
ADAM17 inh: ADAM17 inhibition, QFRET primary screen; recombinant ADAM17, EDANS/DABCYL FRET peptide cleavage; actives 0.83% (n = 370,000); inhibition, % at 6.95 µM; P78536; AID 720648;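 active = inhibition above the mean of compounds lying between control limits plus 3 SD, set per campaign, cut at about 8.5% in these data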;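 also: 0% = DMSO-only wells as the low control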
ADAM10 inh: inhibitors of human ADAM10 | AID 720582 | O14672 | inhibition, % at 7 µM | recombinant ADAM10, EDANS/DABCYL FRET peptide cleavage, 3 h | actives 0.62% (n = 370,000);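 active = inhibition above a per-campaign cutoff equal to the mean of compounds falling between control-based bounds plus 3 SD, cut at about 20% in these data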;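 also: 0% = DMSO wells while the 100% control is not disclosed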
Target sequence (O14672 214-748 limits assumed): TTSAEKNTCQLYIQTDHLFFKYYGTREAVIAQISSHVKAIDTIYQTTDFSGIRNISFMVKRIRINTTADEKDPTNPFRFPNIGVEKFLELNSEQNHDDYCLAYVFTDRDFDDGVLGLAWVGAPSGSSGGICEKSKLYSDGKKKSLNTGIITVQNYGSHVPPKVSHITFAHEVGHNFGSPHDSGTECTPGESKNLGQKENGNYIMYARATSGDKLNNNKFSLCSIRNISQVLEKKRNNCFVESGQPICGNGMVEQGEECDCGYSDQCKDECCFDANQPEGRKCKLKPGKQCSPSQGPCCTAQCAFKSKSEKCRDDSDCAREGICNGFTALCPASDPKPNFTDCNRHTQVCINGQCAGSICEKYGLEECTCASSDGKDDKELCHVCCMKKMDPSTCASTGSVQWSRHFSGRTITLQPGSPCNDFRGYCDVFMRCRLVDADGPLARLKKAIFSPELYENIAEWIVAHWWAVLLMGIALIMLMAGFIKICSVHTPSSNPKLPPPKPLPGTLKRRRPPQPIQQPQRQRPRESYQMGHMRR
ADAM10 confirm: confirmation of inhibitors of human ADAM10 | inhibition, % at 6.95 µM | actives 1% (n = 2,100) | shares compounds with ADAM10 inh | AID 743208 | ADAM10 QFRET peptide cleavage, EDANS fluorescence;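 active = inhibition above about 20% chosen separately for each screening run, limit read from the data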;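 also: 0% = DMSO wells and 100% = marimastat wells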
ADAM17 ctr: counter-screen for ADAM10 exosite inhibitors: inhibitors of human ADAM17; shares compounds with ADAM10 inh; ADAM17 QFRET peptide cleavage, EDANS fluorescence; inhibition, % at 6.95 µM; actives 0.5% (n = 2,100); AID 743214;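 active = mean triplicate inhibition above the solvent-only control wells' mean plus 3 SD, cut at about 12% in these data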;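 also: 0% = DMSO wells and 100% = marimastat wells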
ADAM10 counter: ADAM10 inhibition, counter-screen for ADAM17 exosite hits; shares compounds with ADAM17 inh; recombinant ADAM10, EDANS/DABCYL FRET peptide cleavage, 3 h; inhibition, % at 6.95 µM; actives 47% (n = 2,900); AID 743256;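 active = mean inhibition over the triplicate runs exceeds the activity threshold set in the earlier primary screen, cut at about 20% in these data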;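 also: 0% = DMSO wells and 100% = marimastat wells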
ADAM17 confirm: human ADAM17 inhibition, confirmation. actives 65% (n = 2,900). recombinant ADAM17, EDANS/DABCYL QFRET peptide cleavage. inhibition, % at 6.95 µM. shares compounds with ADAM17 inh;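 active = mean inhibition across replicates above the hit cutoff set in the primary screen, cut at about 8.5% in these data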;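 also: 0% = DMSO wells and 100% = marimastat wells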
Numbers without * were called inactive. Shown are actives, neighbours in structure and some others; about 4.7% of the full set was active somewhere.

Cc1ccc(OCC(=O)Nc2cc(NC(=O)COc3ccc(C)cc3)cc(C(=O)O)c2)cc1 was read as GRIN3A LBD mod 1, SKN-1 block -9, MT1-MMP act inh 2, MPTP block 0, ADAM17 inh 1 and ADAM10 inh -4.
`CCOC(=O)c1cc(-c2ccccc2C)nn1CC1CC(c2ccc(OC)cc2)=NO1` (configuration not stated) gave GRIN3A LBD mod 0, SKN-1 block -4, MT1-MMP act inh 1, MPTP block 2, ADAM17 inh 10*, ADAM10 inh 21*, ADAM10 confirm 5, ADAM17 ctr 1, ADAM10 counter 18 and ADAM17 confirm 10*.
`O=C(CNC(=O)c1[nH]cnc1C(=O)NC(c1ccccc1)c1ccccc1)OCc1ccccc1` gave GRIN3A LBD mod -8, SKN-1 block 9, MT1-MMP act inh -2, MPTP block 0, ADAM17 inh 11*, ADAM10 inh 21*, ADAM10 confirm 9, ADAM17 ctr 3, ADAM10 counter 29* and ADAM17 confirm 13*.
For O=C(COc1ccc(Cl)cc1)N1CCN(c2ccc([N+](=O)[O-])c(N3CCCCC3)c2)CC1 the results were GRIN3A LBD mod -27, SKN-1 block 18, MT1-MMP act inh 0, MPTP block 5, ADAM17 inh 8.9*, ADAM10 inh 20*, ADAM10 confirm 5, ADAM17 ctr 2, ADAM10 counter 25* and ADAM17 confirm 13*.
For COc1cc(/C=N/NS(=O)(=O)c2ccccc2)c(OC)c(OC)c1 the results were GRIN3A LBD mod -2, SKN-1 block 18, MT1-MMP act inh -4, MPTP block 0, ADAM17 inh -10 and ADAM10 inh -21.
Cc1ccc(NC(=S)NC(=O)C2CCCCC2)c(Br)c1 was read as GRIN3A LBD mod 2, SKN-1 block 20, MT1-MMP act inh -1, MPTP block -1, ADAM17 inh 15*, ADAM10 inh 33*, ADAM10 confirm 3, ADAM17 ctr 1, ADAM10 counter 11 and ADAM17 confirm 9.3*.
Screening Cc1cc(O)cc(=O)n1-c1cc(Cl)cc(Cl)c1 returned ADAM17 inh 1 and ADAM10 inh 3.
Screening NC(=O)C1CCN(C(=O)C2CCC(=O)N(Cc3ccc(Cl)cc3)C2)CC1 (configuration not stated) returned GRIN3A LBD mod 1, SKN-1 block -13, MT1-MMP act inh -1, MPTP block 1, ADAM17 inh -3 and ADAM10 inh -11.
`Cc1ccc2nc(NNC(=O)c3ccc(S(=O)(=O)N4CCc5ccccc5C4)cc3)sc2c1` gave GRIN3A LBD mod 4, SKN-1 block -7, MT1-MMP act inh 4, MPTP block 14, ADAM17 inh 5 and ADAM10 inh 5.
For COc1cccc(-n2c(-c3ccc4[nH]c(C)c(C)c4c3)n[nH]c2=S)c1 the results were GRIN3A LBD mod -14, SKN-1 block -9, MT1-MMP act inh 3, MPTP block 0, ADAM17 inh 14*, ADAM10 inh 29*, ADAM10 confirm 6, ADAM17 ctr 3, ADAM10 counter -1 and ADAM17 confirm 6.
